Test results published in ChEMBL document CHEMBL1155137, “Extended-spectrum beta-lactamases of the CTX-M type now in Switzerland” (2007).
Values after ≈ are worked out from the molar mass of the structure shown.

Legend:
[1] = tested on: Enterobacter; assay: Antimicrobial activity against Enterobacter isolates producing extended-spectrum beta-lactamase assessed as percent resistant isolates by disk diffusion method
[2] = tested on: Enterobacter; assay: Antimicrobial activity against Enterobacter isolates producing extended-spectrum beta-lactamase CTX-M-2 by agar dilution method; assay type: functional
Procedure, shortened: (§1)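 Enterobacterial clinical isolates on Mueller-Hinton agar. Agar dilution with an inoculum of 10⁴ CFU per spot gave MICs of selected β-lactams. β-lactams were tested alone or with a fixed level of clavulanic acid (4 μg/ml) or tazobactam (4 μg/ml).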

[3] = tested on: Enterobacter; assay: Antimicrobial activity against Enterobacter isolates producing extended-spectrum beta-lactamase CTX-M-9 by agar dilution method; assay type: functional
Procedure, shortened: as §1

[4] = tested on: Enterobacter; assay: Antimicrobial activity against Enterobacter isolates producing extended-spectrum beta-lactamase TEM-ES by agar dilution method; assay type: functional
Procedure, shortened: as §1

[5] = tested on: Enterobacter; assay: Antimicrobial activity against Enterobacter isolates producing extended-spectrum beta-lactamase SHV-ES by agar dilution method; assay type: functional
Procedure, shortened: as §1

[6] = tested on: Enterobacter; assay: Antimicrobial activity against Enterobacter isolates producing extended-spectrum beta-lactamase CTX-M-15 by agar dilution method; assay type: functional
Procedure, shortened: as §1

[7] = tested on: Enterobacter; assay: Antimicrobial activity against Enterobacter isolates producing extended-spectrum beta-lactamase CTX-M-1 by agar dilution method; assay type: functional
Procedure, shortened: as §1

[8] = tested on: Enterobacter; assay: Antimicrobial activity against Enterobacter isolates producing extended-spectrum beta-lactamase CTX-M-14 by agar dilution method; assay type: functional
Procedure, shortened: as §1

MIC [2] | MIC [3] | MIC [4] | MIC [5] | MIC [6] | MIC [7] | MIC [8] | SMILES | Activity [1]
– | – | – | – | – | – | – | NCC[C@H](O)C(=O)N[C@@H]1C[C@H](N)[C@@H](O[C@H]2O[C@H](CN)[C@@H](O)[C@H](O)[C@H]2O)[C@H](O)[C@H]1O[C@H]1O[C@H](CO)[C@@H](O)[C@H](N)[C@H]1O [AMIKACIN] | 2%
> 256 µg/mL | > 256 µg/mL | > 256 µg/mL | > 256 µg/mL | > 256 µg/mL | > 256 µg/mL | > 256 µg/mL | CC1(C)S[C@@H]2[C@H](NC(=O)[C@H](N)c3ccc(O)cc3)C(=O)N2[C@H]1C(=O)O [AMOXICILLIN] | –
16 µg/mL (≈ 33.3 µM) | 2 µg/mL (≈ 4.16 µM) | 0.25 µg/mL (≈ 0.52 µM) | 0.25 µg/mL (≈ 0.52 µM) | 8 µg/mL (≈ 16.6 µM) | 32 µg/mL (≈ 66.6 µM) | 2 µg/mL (≈ 4.16 µM) | CO/N=C(\C(=O)N[C@@H]1C(=O)N2C(C(=O)[O-])=C(C[N+]3(C)CCCC3)CS[C@H]12)c1csc(N)n1 [CEFEPIME] | –
128 µg/mL (≈ 281 µM) | 32 µg/mL (≈ 70.3 µM) | 0.12 µg/mL (≈ 0.263 µM) | 2 µg/mL (≈ 4.39 µM) | 128 µg/mL (≈ 281 µM) | > 256 µg/mL | 32 µg/mL (≈ 70.3 µM) | CO/N=C(\C(=O)N[C@@H]1C(=O)N2C(C(=O)O)=C(COC(C)=O)CS[C@H]12)c1csc(N)n1 [CEFOTAXIME] | –
4 µg/mL (≈ 9.36 µM) | 8 µg/mL (≈ 18.7 µM) | 4 µg/mL (≈ 9.36 µM) | 4 µg/mL (≈ 9.36 µM) | 4 µg/mL (≈ 9.36 µM) | 8 µg/mL (≈ 18.7 µM) | 4 µg/mL (≈ 9.36 µM) | CO[C@@]1(NC(=O)Cc2cccs2)C(=O)N2C(C(=O)O)=C(COC(N)=O)CS[C@@H]21 [CEFOXITIN] | –
> 256 µg/mL | > 256 µg/mL | > 256 µg/mL | > 256 µg/mL | > 256 µg/mL | > 256 µg/mL | > 256 µg/mL | CC(=O)OCC1=C(C(=O)O)N2C(=O)[C@@H](NC(=O)Cc3cccs3)[C@H]2SC1 [CEPHALOTHIN] | –
– | – | – | – | – | – | – | O=C(N[C@H](CO)[C@H](O)c1ccc([N+](=O)[O-])cc1)C(Cl)Cl [CHLORAMPHENICOL] | 30%
– | – | – | – | – | – | – | O=C(O)c1cn(C2CC2)c2cc(N3CCNCC3)c(F)cc2c1=O [CIPROFLOXACIN] | 50%
0.06 µg/mL (≈ 0.126 µM) | 0.06 µg/mL (≈ 0.126 µM) | 0.06 µg/mL (≈ 0.126 µM) | 0.06 µg/mL (≈ 0.126 µM) | 0.003 µg/mL (≈ 0.00631 µM) | 0.12 µg/mL (≈ 0.252 µM) | 0.003 µg/mL (≈ 0.00631 µM) | C[C@@H](O)[C@H]1C(=O)N2C(C(=O)O)=C(S[C@@H]3CN[C@H](C(=O)Nc4cccc(C(=O)O)c4)C3)[C@H](C)[C@H]12 [ERTAPENEM] | –
0.25 µg/mL (≈ 0.835 µM) | 0.25 µg/mL (≈ 0.835 µM) | 0.25 µg/mL (≈ 0.835 µM) | 0.25 µg/mL (≈ 0.835 µM) | 0.25 µg/mL (≈ 0.835 µM) | 0.25 µg/mL (≈ 0.835 µM) | 0.25 µg/mL (≈ 0.835 µM) | C[C@@H](O)[C@H]1C(=O)N2C(C(=O)O)=C(SCCNC=N)C[C@H]12 [IMIPENEM ANHYDROUS] | –
128 µg/mL (≈ 247 µM) | 64 µg/mL (≈ 124 µM) | 32 µg/mL (≈ 61.8 µM) | 32 µg/mL (≈ 61.8 µM) | 128 µg/mL (≈ 247 µM) | > 256 µg/mL | 32 µg/mL (≈ 61.8 µM) | CCN1CCN(C(=O)N[C@@H](C(=O)N[C@@H]2C(=O)N3[C@@H]2SC(C)(C)[C@@H]3C(=O)O)c2ccccc2)C(=O)C1=O [PIPERACILLIN] | –
> 256 µg/mL | > 256 µg/mL | > 256 µg/mL | > 256 µg/mL | > 256 µg/mL | > 256 µg/mL | > 256 µg/mL | CC1(C)S[C@@H]2[C@H](NC(=O)[C@H](C(=O)O)c3ccsc3)C(=O)N2[C@H]1C(=O)O [TICARCILLIN] | –

SMILES | MIC [2] | MIC [3] | MIC [4] | MIC [5] | MIC [6] | MIC [7] | MIC [8] | Activity [1]
C[C@H]1[C@H](NC(=O)/C(=N\OC(C)(C)C(=O)O)c2csc(N)n2)C(=O)N1S(=O)(=O)O [AZTREONAM] | 16 µg/mL (≈ 36.7 µM) | 2 µg/mL (≈ 4.59 µM) | 2 µg/mL (≈ 4.59 µM) | 2 µg/mL (≈ 4.59 µM) | 2 µg/mL (≈ 4.59 µM) | 64 µg/mL (≈ 147 µM) | 2 µg/mL (≈ 4.59 µM) | –
CC(C)(O/N=C(\C(=O)N[C@@H]1C(=O)N2C(C(=O)[O-])=C(C[n+]3ccccc3)CS[C@H]12)c1csc(N)n1)C(=O)O [CEFTAZIDIME] | 1 µg/mL (≈ 1.83 µM) | 1 µg/mL (≈ 1.83 µM) | 4 µg/mL (≈ 7.32 µM) | 0.25 µg/mL (≈ 0.457 µM) | 1 µg/mL (≈ 1.83 µM) | 4 µg/mL (≈ 7.32 µM) | 0.5 µg/mL (≈ 0.915 µM) | –
